Laboratory results reported in ChEMBL document CHEMBL4715831, “Design and synthesis of 2-((1H-indol-3-yl)thio)-N-phenyl-acetamides as novel dual inhibitors of respiratory syncytial virus and influenza virus A” (Eur J Med Chem, 2020).

What was measured:
Influenza A virus [1] = assay: Antiviral activity against Influenza A virus A/WSN/33(H1N1) infected in human HEK293T cells assessed as inhibition of viral replication at 10 uM measured after 24 hrs by Gaussia luciferase reporter gene method relative to control; format: functional; conditions: A/WSN/1933(H1N1), HEK-293T
[2] = test system: Respiratory syncytial virus; assay: Antiviral activity against GFP-fused wild-type RSV subgroup A Long infected in human HEp-2 cells assessed as relative fluorescence intensity at 20 uM pretreated for 1 hr followed by viral infection measured 24 to 72 hrs post infection by fluorescence assay; format: functional, Respiratory syncytial virus type A; conditions: time 24-73 hrs
How it was run: (§1)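 HEp-2 cells exposed to compound at 20 μM 1 h before RSV-mGFP infection (−1 h). GFP fluorescence read at 479/517 nm at 24, 48 and 72 h post-infection. Signal normalized to the DMSO control, set as 1; ribavirin was the positive control. Mean ± SD, three independent experiments.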

[3] = Cytotoxicity against human HEp-2 cells assessed as reduction in cell viability measured after 48 hrs by MTS assay; format: cell-based
How it was run: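 HEp-2 cells plated; after 24 h, compound added and cells incubated 48 h. MTS (2 mg/ml) then added for 3 h at 37 °C in 5% CO2 and absorbance read at 490 nm. Untreated control set as 100%.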

Influenza A virus [4] = assay: Antiviral activity against Influenza A virus A/WSN/33(H1N1) infected in human HEK293T cells measured after 24 hrs by Gaussia luciferase reporter gene method; format: functional, organism-based; conditions: A/WSN/1933(H1N1); for EC50: HEK-293T
How it was run: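 HEK293T cells carrying a Gaussia luciferase reporter that is activated by IAV, infected with A/WSN/33 (H1N1) for 1 h at room temperature, then cultured 24 h at 37 °C with serially diluted compound. Supernatant Gluc read with coelenterazine-h (16.7 μM in PBS) as 0.5-s photon counts. Normalized to control set as 100%; ribavirin positive control; three experiments.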

[5] = Safety index, ratio of CC50 for human HEp-2 cells to EC50 for GFP-fused wild-type RSV subgroup A long infected in human HEp-2 cells; format: toxicity, cell-based; conditions: read-out: Ratio CC50/EC50
[6] = Safety index, ratio of CC50 for HEK293T cells to EC50 for antiviral activity against Influenza A virus A/WSN/33(H1N1) infected in human HEK293T cells; format: toxicity, cell-based; conditions: read-out: Ratio CC50/EC50
[7] = test system: Respiratory syncytial virus; assay: Antiviral activity against GFP-fused wild-type RSV subgroup A Long infected in human HEp-2 cells assessed as reduction in viral infection at 20 uM measured 24 to 72 hrs post infection by fluorescence assay relative to control; format: functional, Respiratory syncytial virus type A; set-up: scale not given: the % may be the effect or the level left; conditions: time 24-72 hrs
How it was run: (§2)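 RSV-mGFP infection of HEp-2 cells with compound at 20 μM added at the time of infection (0 h). Fluorescence read at excitation 479 nm and emission 517 nm at 24, 48 and 72 h post-infection. Values normalized to the DMSO control, set as 1; ribavirin was the positive control. Mean ± SD of three independent experiments.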

[8] = test system: Respiratory syncytial virus; assay: Antiviral activity against GFP-fused wild-type RSV subgroup A Long infected in human HEp-2 cells assessed as relative fluorescence intensity at 20 uM measured 24 to 72 hrs post infection by fluorescence assay; format: functional, Respiratory syncytial virus type A; how it was run: as §2
[9] = Cytotoxicity against HEK293T cells assessed as reduction in cell viability measured after 48 hrs by CCK8 assay; format: cell-based, HEK-293T; conditions: human
How it was run: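 293T cells treated for 48 h with six compound concentrations from 12.5 to 200 μM, with DMSO-only cells as control. CCK-8 then added for 1 h at 37 °C and OD read at 450 nm. Mean ± SD of three experiments.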

[10] = test system: Respiratory syncytial virus; assay: Antiviral activity against GFP-fused wild-type RSV subgroup A Long infected in human HEp-2 cells assessed as reduction in viral infection at 20 uM pretreated for 1 hr followed by viral infection measured 24 to 72 hrs post infection by fluorescence assay relative to control; format: functional, Respiratory syncytial virus type A; set-up: scale not given: the % may be the effect or the level left; conditions: time 24-73 hrs; how it was run: as §1
[11] = test system: Respiratory syncytial virus; assay: Antiviral activity against GFP-fused wild-type RSV subgroup A Long infected in human HEp-2 cells measured 24 to 72 hrs post infection by fluorescence assay; format: functional, cell-based
How it was run: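 HEp-2 cells plated, then after 24 h infected with RSV-mGFP using 3-fold serially diluted inocula starting from 3 × 10^4 pfu/well. Compounds came from a 100 mM DMSO stock, diluted as indicated. RFU read at 479/517 nm at 24, 48 and 72 h post-infection, with non-infected cells as background. Mean ± SD of at least three experiments.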

[12] = Cytotoxicity against human HEp-2 cells assessed as cell viability at 50 uM measured after 48 hrs by MTS assay relative to control; format: cell-based; conditions: read-out: Activity
[13] = test system: Respiratory syncytial virus; assay: Antiviral activity against GFP-fused wild-type RSV subgroup A Long infected in human HEp-2 cells at 50 uM measured 24 to 72 hrs post infection by fluorescence assay relative to control; format: functional; conditions: time 24-72 hrs
Influenza A virus [14] = assay: Antiviral activity against Influenza A virus A/WSN/33(H1N1) infected in HEK293T cells assessed as relative fluorescence intensity at 20 uM measured after 24 hrs by Gaussia luciferase reporter gene method; format: functional, A/WSN/1933(H1N1)
How it was run: (§3)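 Time-of-addition assay: compound at 20 μM added before infection or at infection (0 h) in HEK293T-Gluc cells infected with A/WSN/33 (H1N1). Supernatant Gaussia luciferase measured after 24 h with coelenterazine-h. Values normalized to the DMSO control, set as 100%; ribavirin positive control. Mean ± SD, three independent experiments.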

Influenza A virus [15] = assay: Antiviral activity against Influenza A virus A/WSN/33(H1N1) infected in MDCK cells measured after 24 hrs by Gaussia luciferase reporter gene method; format: functional, organism-based; conditions: A/WSN/1933(H1N1)
How it was run: (§4)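 MDCK cells infected with IAV A/WSN/33 (H1N1) or H3N2 for 1 h at room temperature, then cultured in fresh DMEM with serially diluted compound for 24 h at 37 °C. Gluc activity in the medium read with coelenterazine-h (16.7 μM in PBS). Normalized to control set as 100%; ribavirin positive control; mean ± SD of three experiments.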

[16] = Antiviral activity against H3N2 infected in MDCK cells measured after 24 hrs by Gaussia luciferase reporter gene method; format: functional, cell-based, H3N2 subtype; conditions: Influenza A virus; how it was run: as §4
Influenza A virus [17] = assay: Antiviral activity against Influenza A virus A/WSN/33(H1N1) infected in HEK293T cells assessed as inhibition of viral replication at 20 uM pretreated for 2 hrs followed by viral infection and measured after 24 hrs by Gaussia luciferase reporter gene method relative to control; format: functional; conditions: A/WSN/1933(H1N1), HEK-293T, time 26 hrs; how it was run: as §3
Influenza A virus [18] = assay: Antiviral activity against Influenza A virus A/WSN/33(H1N1) infected in HEK293T cells assessed as relative fluorescence intensity at 20 uM pretreated for 2 hrs followed by viral infection and measured after 24 hrs by Gaussia luciferase reporter gene method; format: functional, A/WSN/1933(H1N1); conditions: time 26 hrs; how it was run: as §3
Influenza A virus [19] = assay: Antiviral activity against Influenza A virus A/WSN/33(H1N1) infected in HEK293T cells co-transfected with NP/PA/PB1/PB2 complex assessed as inhibition of viral replication after 24 hrs by mini-genome replicon system based luciferase assay; format: functional, organism-based; conditions: A/WSN/1933(H1N1); for EC50: HEK-293T
How it was run: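 Minigenome assay: vRNA transcription read as luciferase activity 24 h after transfection. Normalized to control set as 100%. Mean ± SD of three independent experiments.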

Influenza A virus [20] = assay: Antiviral activity against Influenza A virus A/WSN/33(H1N1) infected in HEK293T cells assessed as inhibition of viral replication at 20 uM measured after 24 hrs by Gaussia luciferase reporter gene method relative to control; format: functional; conditions: A/WSN/1933(H1N1), HEK-293T; how it was run: as §3

Structure (SMILES)	inhibition at 10 µM (Influenza A virus [1]) [%]	CC50 at 48 h [3] [µM]	Activity (Influenza A virus [4])	EC50 (Influenza A virus [4]) [µM]	selectivity ratio [5]	selectivity ratio [6]	CC50 at 48 h [9] [µM]	Activity [11]	EC50 [11] [µM]	EC50 (Influenza A virus [15]) [µM]	EC50 [16] [µM]	RFU (Influenza A virus [18])	further results
CCOc1ccccc1NC(=O)CSc1c[nH]c2ccc(OC)cc12	> 85	1830	Dose-dependent effect	1.27	379	> 79.4	> 100	Dose-dependent effect	4.82				RFU [2]: 0.06; Activity [7]: 99.89%; RFU [8]: 0.11; Activity [10]: 99.4%
CCOc1ccccc1NC(=O)CSc1c[nH]c2ccccc12		20.7			1.76				11.8				viability at 48 h, 50 µM [12]: 65.2%; inhibition at 50 µM [13]: 83.2%
CCOc1ccccc1NC(=O)CSc1c[nH]c2cc(Cl)ccc12	> 85	29.9	Dose-dependent effect	1.53	5.36	> 65.4	> 100	Dose-dependent effect	5.58	2.42	1.58	0.14	RFU (Influenza A virus [14]): 0.22; inhibition at 20 µM (Influenza A virus [17]): 99.7%; inhibition (Influenza A virus [19]): Dose-dependent effect; EC50 (Influenza A virus [19]): 1.98 µM; inhibition at 20 µM (Influenza A virus [20]): 99.7%
Cn1cc(SCC(=O)Nc2c(Cl)cccc2Cl)c2ccccc21	> 85	23.7	Dose-dependent effect	3.5	1.37	> 28.6	> 100		17.3	1.75	1.5		
NC(=O)c1ncn([C@@H]2O[C@H](CO)[C@@H](O)[C@H]2O)n1 [RIBAVIRIN]		274		25.1	17.3	> 3.99	> 100		15.8	16	20.5	0.67	RFU [2]: 0.04
Cn1cc(SCC(=O)Nc2ccc(Cl)c(Cl)c2)c2ccccc21	> 85	30.5		0.64	2.45	> 156	> 100		12.5				
CCOc1ccccc1NC(=O)CSc1c[nH]c2c(Br)c(OC)ccc12	> 85	9.65	Dose-dependent effect	1.9	3.3	> 52.6	> 100	Dose-dependent effect	2.92	3.25	1.5	0.14	RFU (Influenza A virus [14]): 0.28; inhibition at 20 µM (Influenza A virus [17]): 99.7%; inhibition (Influenza A virus [19]): Dose-dependent effect; EC50 (Influenza A virus [19]): 3.89 µM; inhibition at 20 µM (Influenza A virus [20]): 99.7%
O=C(CSc1c[nH]c2ccccc12)Nc1ccc(Cl)c(Cl)c1		37.5			1.15				32.7				viability at 48 h, 50 µM [12]: 81.8%; inhibition at 50 µM [13]: 77.1%
